Source: PubChem BioAssay (several laboratories)
The list is not random: actives were taken first. Their share in the collection is about 1.5%.
m5-HT2A agonist – mouse Htr2a agonists via beta-arrestin recruitment, primary screen, cell-based, luminescence; CHO-K1 mHTR2A beta-arrestin complementation; percent of 30 µM serotonin response; activation, % at 7.6 µM; AID 624169, 2012; 5-hydroxytryptamine receptor 2A (Mus musculus), P35363; hit rate 0.66% among 360,000;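 active = activation above a run cutoff, the mean activation of all tested compounds plus 3 SD, cut at about 14% in these data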;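 note: 0% = plate median of compound wells and 100% = 30 µM serotonin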
NTR1 agonist – agonists of human NTR1, primary screen, imaging, U2OS cells, beta-arrestin-GFP, high content | hit rate 0.17% among 330,000 | Neurotensin receptor type 1 (Homo sapiens), P30989 | activation, % at 20 µM | AID 493036, 2011 | NTR1-U2OS beta-arrestin-GFP spot imaging, agonist mode;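 active = activation at or above 40% of the spot to cytoplasm intensity ratio, with at least 20 cells analyzed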;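 note: 0% = DMSO without peptide and 100% = 100 nM NTR1 peptide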
APJ ag – agonists of human apelin receptor APJ, primary screen, CHO-K1 cells, PathHunter beta-arrestin, luminescence; AID 2520, 2010; hit rate 0.11% among 330,000; 0% DMSO wells, 100% apelin; P35414; activation, % at 20 µM;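 active = activation more than six SD over the plate average, tested at 20 µM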;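 note: 0% = DMSO alone and 100% = apelin-13 at 10 nM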
Target sequence (P35414 whole entry, looked up): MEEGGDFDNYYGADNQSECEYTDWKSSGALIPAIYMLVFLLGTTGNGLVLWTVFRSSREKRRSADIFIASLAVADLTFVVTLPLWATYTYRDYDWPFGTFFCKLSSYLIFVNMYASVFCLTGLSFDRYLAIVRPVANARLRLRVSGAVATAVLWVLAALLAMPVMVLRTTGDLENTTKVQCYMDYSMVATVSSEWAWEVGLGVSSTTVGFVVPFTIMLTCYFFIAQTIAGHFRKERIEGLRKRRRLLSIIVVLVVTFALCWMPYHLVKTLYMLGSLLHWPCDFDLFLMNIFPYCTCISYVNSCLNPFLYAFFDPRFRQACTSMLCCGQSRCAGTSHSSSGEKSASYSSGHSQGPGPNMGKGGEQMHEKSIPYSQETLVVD
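Assay system: CHO-K1 cells stably expressing ProLink-tagged human APJ and arrestin–beta-gal acceptor. Compound dosing: 20 µM single point, 1% DMSO. Times: 16-18 h seeding, 90 min dark compound exposure, 60 min detection. Detection: beta-gal luminescence. Evaluation: APJ–arrestin association signal. Controls: negative DMSO alone, positive Apelin-13 at 10 nM.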
CCR6 antag – CCR6 receptor antagonists, primary screen, cell-based, CHO-K1, luminescence, beta-arrestin, uHTS; hit rate 0.49% among 340,000; C-C chemokine receptor type 6 (Homo sapiens), P51684; inhibition, % at 20 µM; CHO-K1 CCR6 PathHunter beta-arrestin, CCL20-stimulated;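 active = compounds whose inhibition of the agonist-driven luminescence signal at 20 µM reaches about 50%, limit read from the data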;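 note: cells stimulated with CCL20 at 14 nM final; plate controls were DMSO with CCL20 for no effect and DMSO without agonist for full effect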
APJ antagonist – antagonists of human apelin receptor APJ, primary screen, CHO-K1 cells, beta-arrestin complementation, luminescence; P35414; inhibition, % at 20 µM; hit rate 0.32% among 330,000; AID 2521, 2010;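 active = inhibition above about 40% at 20 µM, limit read from the data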;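 note: cells challenged with 10 nM apelin-13 agonist together with compound; plate controls were apelin-13 plus DMSO wells for no effect and DMSO wells lacking apelin-13 for full effect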
CXCR6 block – CXCR6 receptor inhibitors, primary screen, cell-based, beta-arrestin, luminescence, CHO-K1 PathHunter, 1536-well. AID 602244, 2012. hit rate 0.36% among 360,000. inhibition, % at 20 µM; in the data active = inhibition above about 34%, passing the limit was not always enough;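 note: antagonist mode with CXCL16 agonist at 10 nM final; 0% = 10 nM CXCL16 with DMSO and 100% = unstimulated wells without agonist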
MOR ag counter – OPRM1 agonists via beta-arrestin recruitment, confirmation, counter-screen for mouse HTR2A agonist project, cell-based, luminescence, single concentration; AID 624380, 2012; activation, % at 9.3 µM; U2OS OPRM1 beta-arrestin PathHunter; DMSO 0%, DAMGO 9.3 µM 100%; hit rate 5.3% among 2,300; shares compounds with m5-HT2A agonist;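 active = mean activation above the mean of DMSO-only wells plus 3 SD, cut at about 0.5% in these data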
HTR2A ag conf – mouse HTR2A agonists, beta-arrestin recruitment, confirmation, cell-based, luminescence, CHO-K1 PathHunter, triplicate; AID 624381, 2012; DMSO 0%, 30 µM serotonin 100%; hit rate 19% among 2,300; shares compounds with m5-HT2A agonist; activation, % at 7.6 µM;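 active = mean activation across triplicates above the hit threshold derived in the original primary screen, cut at about 15% in these data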
The depositor's hits bear a star; nt = no result shown.

SMILES	m5-HT2A agonist	NTR1 agonist	APJ ag	CCR6 antag	APJ antagonist	CXCR6 block	MOR ag counter	HTR2A ag conf
Cc1cc([N+](=O)[O-])c2[nH]c(C(=O)N/N=C/c3ccccc3C(=O)O)c(-c3ccccc3)c2c1	18*	nt	nt	14	nt	15	-1	-2
COc1ccc(S(=O)(=O)N2CCCCCC2)cc1NC(=O)CCCOc1ccccc1	-7	-4	-5	14	16	5	nt	nt
Cc1nnc(NC(=O)C2(c3ccccc3)CCOCC2)s1	2	0	-3	6	3	-1	nt	nt
Cc1[nH]c2ccccc2c1C(c1ccccn1)N1CCC(C(N)=O)CC1 (centres undefined)	17*	2	-6	3	22	-4	0	-5
Cc1csc2c(N3CCN(C(=O)NC(C)(C)C)CC3)ncnc12	41*	1	3	4	21	6	-1	-2
CN1CCc2cc(O)c(O)cc2C(c2ccccc2)C1 (centres undefined)	17*	-1	-2	1	-4	-1	0	78*
CC(=O)c1ccc(N2C(=NC(=O)CCc3ccccc3)SC3CS(=O)(=O)CC32)cc1 (centres undefined)	-5	-1	-1	4	17	1	nt	nt
COc1ccc(-c2c(-c3cc(OC)cc(OC)c3)n(C)c3ccc(-c4ccc(S(N)(=O)=O)cc4)cc23)cc1	-4	0	0	2	12	0	nt	nt
Cc1ccc(/C(N)=N/OC(=O)c2cccs2)cc1	2	2	9	-14	-49	-22	nt	nt
CCOC(=O)N1CCC(N(C(=O)Nc2ccc(Cl)c(Cl)c2)C(C)CC)CC1 (centres undefined)	16*	4	1	-5	-1	-5	0	-2
Cc1cc(NCCCN2CCOCC2)n2c(nc3ccccc32)c1C#N	0	-3	-1	-6	8	-1	nt	nt
Nc1nc(CN2CCN(c3ccccn3)CC2)nc(Nc2ccc(Cl)cc2)n1	15*	1	4	-4	-25	-2	0	73*
COc1cccc(-c2n[nH]nc2C2=CC(=O)C[C@H](c3ccc(F)cc3)C2)c1	22*	nt	nt	nt	nt	-3	0	0
CCN1C(=O)[C@@H]2[C@@H]3CN(S(=O)(=O)c4ccc(C)cc4)[C@@H](c4ccccc4F)[C@@H]3C(=O)C[C@@H]2C1=O	15*	nt	nt	nt	nt	-7	0	1
CC(C)C(NC(=O)/C(=C\c1ccco1)NC(=O)c1ccco1)C(=O)O (centres undefined)	19*	2	-4	13	11	-2	-1	-4
Cc1ccc(C(=O)N/C(=C/c2ccc(-c3cccc([N+](=O)[O-])c3)o2)C(=O)NC(C)C)cc1	21*	2	1	-4	-4	-1	0	1
O=c1c2cn(Cc3ccc(F)cc3)c3ccccc3c-2nn1Cc1ccc(F)cc1	1	1	-1	4	-10	-3	nt	nt
C=CCn1c(=NC(=O)c2ccc(S(=O)(=O)N3CCc4ccccc4C3)cc2)sc2cc(S(N)(=O)=O)ccc21	22*	3	4	0	-6	7	-1	13
O=C1/C(=C/c2cccnc2)Oc2cc(OS(=O)(=O)c3ccc(F)cc3)ccc21	2	31	-1	12	-13	5	nt	nt
COc1ccc(-c2csc(NC(=O)Nc3ccccc3)n2)cc1	19*	-1	1	-2	-5	-15	0	7
Cc1ccc(S(=O)(=O)Nc2ccccc2C(=O)Nc2nc(-c3ccc(F)cc3)cs2)cc1	5	8	4	3	-14	-4	nt	nt
CC1(C(=O)NCc2ccccc2)CSCC(=O)N1C1CCN(Cc2ccccc2)CC1 (centres undefined)	-4	nt	nt	nt	nt	nt	nt	nt
C#CCN(C[C@@H]1[C@@H](OC(=O)NCC2CCCCC2)[C@@H](OC(=O)NCC2CCCCC2)Cn2c(=O)ccc(=O)n21)S(=O)(=O)c1ccc(C)cc1	27*	nt	nt	nt	nt	-8	0	35*
NS(=O)(=O)c1ccc(CCNC(=O)c2ccc([N+](=O)[O-])s2)cc1	-4	-1	3	-6	-14	-9	nt	nt
Cc1ccc(S(=O)(=O)NCC(C)n2nc(C)cc2C)cc1 (centres undefined)	-4	0	-3	14	2	-1	nt	nt
SMILES	m5-HT2A agonist	NTR1 agonist	APJ ag	CCR6 antag	APJ antagonist	CXCR6 block	MOR ag counter	HTR2A ag conf
CCNc1nc(NCC)nc(N(C)/N=C/c2ccco2)n1	-7	1	-1	13	-13	-5	nt	nt
Cc1ccc(-c2csc(NC(=O)C3=NN(c4ccccc4)C(=O)CC3)n2)cc1	18*	8	5	-1	4	-8	0	-1
Cc1cc(Cl)ccc1OCC(=O)OCC(=O)NC1CCCC1	16*	3	-2	10	-14	1	0.5*	2
O=C(NC1(N2CCOCC2)CC1)c1ccc(Cl)cc1	15*	3	-3	6	-4	-5	-1	-2
O=C(NCc1ccccn1)Nc1ccccc1C(F)(F)F	-2	1	-6	3	4	-5	nt	nt
CC1CN(CC(=O)NCc2ccc(F)cc2)CC(C)O1 (centres undefined)	-5	-1	-5	3	18	-2	nt	nt
C#Cc1ccc([C@H]2C=C(C(=O)N3CCN(Cc4ccc5c(c4)OCO5)CC3)O[C@@H](OCC)[C@@H]2CCCO)cc1	-1	12	5	10	5	-2	nt	nt
COc1ccc(OCC(O)CN2CCCCC2)cc1 (centres undefined)	4	-1	-1	1	3	1	nt	nt
CCS(=O)(=O)c1cc([N+](=O)[O-])c(Sc2ccccc2NC(C)=O)s1	1	1	-3	16	14	2	nt	nt
Brc1ccc(-c2ccc(/C=N/Nc3nc(N4CCOCC4)nc(N4CCOCC4)n3)o2)cc1	-6	14	-4	7	6	-1	nt	nt
O=C(NCc1cccc(C(F)(F)F)c1)c1cc(Cl)ccc1Cl	2	0	-1	17	6	-10	nt	nt
CSc1c(C#N)sc(=S)n1-c1ccc(C)cc1	-3	2	-3	10	15	-3	nt	nt
COc1ccc(NC(=O)N2CCC(C(=O)c3ccc4c(c3)OCCO4)CC2)cc1	17*	1	-1	8	-14	1	-1	-4
CCCC[C@@H]1C=C(C(=O)O)[C@H](c2ccc3c(c2)OCO3)N1S(=O)(=O)c1ccc(C)cc1	16*	6	-4	8	2	5	1.3*	6
COC(=O)C1=NN(C(=O)c2ccc(Cl)cc2)C(O)(c2ccccc2)C1 (centres undefined)	-4	0	-6	17	-4	18	nt	nt
